Published values gathered from unrelated publications.
Compare with care: the assays were run in different laboratories.
Observed: cell growth or viability

| Compound | cell line | assay | setting | IC50 |
| --- | --- | --- | --- | --- |
| CCOC(=O)c1ccc2c(c1)C(=O)CCN1C(=O)c3ccccc3C1C(=O)N2 (centres unmarked) | L6 | – | – | > 260 µM |
| CNC(=O)c1cc(Oc2ccc(NC(=O)Nc3ccc(Cl)c(C(F)(F)F)c3)cc2)ccn1 | NCI-H460 | MTT | 72 h | 3.81 µM |
| COc1cc2c3c(n(CCCn4ccnc4)c(=O)c2cc1OC)-c1nc2c(cc1C3=O)OCO2 | RS4-11 | MTS | 72 h | 0.12 µM |
| O=C1c2ccccc2C23C(=O)Nc4ccccc4C2(O)CCN13 (centres unmarked) | L6 | – | – | > 330 µM |
| C=C(F)C(=O)N1CCN(c2nc(OC[C@@H]3CCCN3C)nc3c2CCN(c2cccc4cccc(Cl)c24)C3)C[C@@H]1CC#N | KYSE-410 | ATP luminescence | – | 3.07 µM |
| COc1cc2nc(N3CCN(C(=O)c4ccco4)CC3)nc(N)c2cc1OC | HNE1 | MTT | 48 h | 41.6 µM |
| N#Cc1cc(C=NNC(=N)NN=Cc2ccc(F)c(C#N)c2)ccc1F | L6 | resazurin | 70 h | 5.95 µM |
| COc1cc2c3c(n(CCCNCCO)c(=O)c2cc1OC)-c1nc2c(cc1C3=O)OCO2 | RS4-11 | MTS | 72 h | 0.034 µM |
| COc1cc2c(cc1OC)-c1cc3ccc(OC)c(OCCN)c3c[n+]1CC2 | NCI-H460 | MTT | 72 h | > 80 µM |
| COc1cc2nc(N3CCN(C(=O)C4COc5ccccc5O4)CC3)nc(N)c2cc1OC (centres unmarked) | HK-1 | MTT | 48 h | 31.7 µM |
| O=C1CCN2C(=O)c3ccccc3C2C(=O)Nc2cc(F)ccc21 (centres unmarked) | L6 | – | – | > 300 µM |
| N=C(NN=CCc1ccc(OC(F)(F)F)cc1)NN=CCc1ccc(OC(F)(F)F)cc1 | L6 | resazurin | 70 h | 4.02 µM |
| O=C1CCN2C(=O)CCC2C(=O)Nc2ccccc21 (centres unmarked) | L6 | – | – | > 390 µM |
| N=C(N/N=C/c1ccc(Oc2ccccc2)cc1)N/N=C/c1ccc(Oc2ccccc2)cc1 | L6 | resazurin | 70 h | 4.44 µM |
| O=C1CCN2C(=O)c3cc(F)c(F)cc3C2C(=O)Nc2ccccc21 (centres unmarked) | L6 | – | – | > 290 µM |
| O=C1CCC(N2Cc3c(C#CC4CCN(C(=O)[C@H]5CC[C@H](NC(=O)[C@H]6NC7(CCCCC7)[C@]7(C(=O)Nc8cc(Cl)ccc87)[C@H]6c6cccc(Cl)c6F)CC5)CC4)cccc3C2=O)C(=O)N1 (some centres unmarked) | RS4-11 | – | – | 0.062 µM |
| C=CC(=O)N1CCN(c2nc(=O)n(-c3c(C)ccnc3C(C)C)c3nc(-c4c(O)cccc4F)c(F)cc23)[C@@H](C)C1 | KYSE-410 | ATP luminescence | – | 0.0676 µM |
| Cc1cc(/C=C/C#N)cc(C)c1Nc1ccnc(Nc2ccc(C#N)cc2)n1 | HNE1 | MTT | 48 h | 14.1 µM |
| CC(C)C[C@@H]1NC(=O)CNC(=O)[C@H](CC(N)=O)NC(=O)[C@H](CCCNC(=N)N)NC(=O)[C@H]([C@@H](C)O)NC(=O)[C@@H]2CSSC[C@@H]3NC(=O)[C@H]([C@@H](C)O)NC(=O)CNC(=O)CNC(=O)[C@H](C(C)C)NC(=O)[C@@H]4CSSC[C@H](NC(=O)[C@H]([C@@H](C)O)NC(=O)[C@H](CSSC[C@H](NC(=O)[C@H](C(C)C)NC(=O)[C@@H]5CCCN5C1=O)C(=O)NCC(=O)N[C@@H](CCC(=O)O)C(=O)N[C@@H]([C@@H](C)O)C(=O)N4)NC(=O)CNC(=O)[C@@H]1CCCN1C(=O)[C@H]([C@@H](C)O)NC(=O)[C@H](CC(N)=O)NC3=O)C(=O)N[C@@H](CO)C(=O)N[C@@H](Cc1c[nH]c3ccccc13)C(=O)N1CCC[C@H]1C(=O)N[C@@H](C(C)C)C(=O)N2 | Sf9 | MTT | 24 h | 2.8 µM |
| N#Cc1cccc(C=NNC(=N)NN=Cc2cccc(C#N)c2)c1 | L6 | resazurin | 70 h | 6.65 µM |
| CO[C@]12C[C@@H](COC(=O)c3cncc(Br)c3)CN(C)[C@@H]1Cc1cn(C)c3cccc2c13 | HK-1 | MTT | 48 h | 5.99 µM |
| N=C(N/N=C/c1ccc(Oc2ccc(Cl)cc2)cc1)N/N=C/c1ccc(Oc2ccc(Cl)cc2)cc1 | L6 | resazurin | 70 h | 3.18 µM |
| CC(C)c1ccccc1[C@@H]1CCCN1C1CC2(CCN(c3ccc(C(=O)NS(=O)(=O)c4ccc(NC[C@H]5CC[C@](C)(O)CC5)c([N+](=O)[O-])c4)c(Oc4cnc5[nH]ccc5c4)c3)CC2)C1 | RS4-11 | ATP luminescence | 48 h | 0.00056 µM |
